Reference: ChEMBL document CHEMBL5543124, “Lead Compound Development of SRC-3 Inhibitors with Improved Pharmacokinetic Properties and Anticancer Efficacy” (J Med Chem, 2024)
Calls of active or inactive are those of the source. The calls are words filed in the database; no cut-off is given here.

Assays:
MDA-MB-468 [1] = test: Cytotoxicity against human MDA-MB-468 cells assessed as chromatin accessibility alteration observed after 4 hrs by ATAC-seq analysis; assay type: functional, cell-based
How it was run: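 MDA-MB-468 cells treated for 4 h (ATAC-seq) or 12 h (RNA-seq) before chromatin accessibility or transcript profiling.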

[2] = Half life in human liver microsomes at 1 uM incubated for 30 mins in presence of NADPH by LC-MS/MS analysis; assay type: ADME, Microsome; conditions: 0.5 h
How it was run: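 Human liver microsomes (1 mg/mL final) in 100 mM phosphate buffer with or without NADPH; compound at 1 μM final, 37 °C. Samples taken at 0, 5, 10, 20, 30 min (0 and 30 min without NADPH), quenched with cold acetonitrile containing internal standards, analysed by LC-MS/MS; verapamil as control.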

[3] = Tmax in CD-1 mouse at 10 mg/kg,po administration measured upto 48 hrs by LC-MS/MS analysis; assay type: ADME, organism-based; conditions: in vivo
How it was run: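 Male ICR mice (n=3) dosed by oral gavage at 10 mg/kg from a 1 mg/mL solution in 20% DMSO/16% PEG/4% dextrose in PBS. Tail-vein blood (10 μL) drawn at 15 and 30 min and at 1, 2, 4, 8, 24 and 48 h. Plasma quantified by LC-MS/MS against calibration standards. Parameters from non-compartmental extravascular model.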

[4] = biological target: Nuclear receptor coactivator 3 (Homo sapiens) (UniProt Q9Y6Q9); test: Inhibition of recombinant His-tagged SRC-3 (unknown origin) expressed in baculovirus assessed as reduction in recruitment of SRC-3 in ER complex at 0.15 uM incubated for 30 mins by pull-down based western blotting analysis
How it was run: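 Purified baculovirus-expressed His-SRC-3-flag (0.1 μg) preincubated with compound or vehicle for 30 min on ice. Then 0.1 μg recombinant ERα and His-p300 plus ERE-containing DNA oligo and 1 μM 17β-estradiol added, 1 h on ice. ER complexes immunoprecipitated with anti-ERα antibody; SRC-3 and p300 detected by western blot.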

[5] = Toxicity in SCID mouse orthotopically xenografted with human Panc-1-Luc cells assessed as change in body weight at 10 mg/kg,ip administration once daily for 8 weeks; assay type: organism-based; conditions: in vivo, 1344 h
How it was run: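 Male SCID mice (8 weeks) received orthotopic pancreatic implants of Panc-1-Luc cells (0.5×10^6 per mouse). Mice randomized by luciferase imaging (n=5 per group). From day 8, dosed 10 mg/kg i.p. or solvent vehicle once daily. Body weight recorded weekly; mice euthanized at day 63.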

[6] = biological target: T1, Prostaglandin G/H synthase 2 (Homo sapiens, UniProt P35354); test: Inhibition of COX2 (unknown origin); assay type: toxicity
T1 sequence (P35354 whole entry): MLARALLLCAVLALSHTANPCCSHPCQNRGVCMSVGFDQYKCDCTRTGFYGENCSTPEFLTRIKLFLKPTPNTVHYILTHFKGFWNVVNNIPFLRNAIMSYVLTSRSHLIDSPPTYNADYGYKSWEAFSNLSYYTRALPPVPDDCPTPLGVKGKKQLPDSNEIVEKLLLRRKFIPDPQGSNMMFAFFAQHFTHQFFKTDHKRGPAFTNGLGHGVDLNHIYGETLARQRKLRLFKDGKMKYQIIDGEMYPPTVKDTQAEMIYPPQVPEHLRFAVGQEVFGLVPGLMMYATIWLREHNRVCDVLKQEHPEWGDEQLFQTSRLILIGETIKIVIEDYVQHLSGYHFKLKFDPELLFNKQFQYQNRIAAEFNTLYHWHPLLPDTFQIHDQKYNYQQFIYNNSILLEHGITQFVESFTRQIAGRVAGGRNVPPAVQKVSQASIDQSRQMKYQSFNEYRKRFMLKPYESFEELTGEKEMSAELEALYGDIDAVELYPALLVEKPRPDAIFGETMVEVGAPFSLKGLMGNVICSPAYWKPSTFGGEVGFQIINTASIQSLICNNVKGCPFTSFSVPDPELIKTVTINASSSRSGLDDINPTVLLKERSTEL
How it was run: (§1)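 Tested in a commercial off-target safety screening panel of 78 targets. Values reported as RC50, taken as IC50 except for agonist mode, where RC50 is EC50.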

MDA-PCa-118b [7] = test: Antitumor activity against patient derived MDA-PCa-118b cells xenografted in SCID mouse assessed as reduction in tumor burden in femur at 10 mg/kg,ip administration measured after 4 weeks by hematoxylin and eosin staining based analysis; assay type: functional, organism-based; conditions: Homo sapiens
How it was run: (§2)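 AR-PDX 118b cells (1×10^5) injected via intra-femoral artery in male SCID mice (8–9 weeks). After 2 weeks, 10 mg/kg/day ip or vehicle for 4 weeks (n = 9/group). X-ray imaging every two weeks. At the end, femurs CT-scanned (5 per group) with 3D-reconstruction tumor size, and H&E histology used for tumor/femur area ratio.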

Prostate cancer organoid [8] = test: Antitumor activity against patient derived Prostate cancer PDX organoid assessed as reduction in organoid formation measured after 2 weeks; assay type: functional, tissue-based; conditions: Homo sapiens
How it was run: (§3)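 Single cells from prostate cancer PDX tumors (collagenase I/III digest); 20000 cells embedded in collagen gel and cultured overnight, then treated or vehicle for 14 days with at least 5 wells per dose. Organoids imaged and counted on day 14; groups compared by Student t test.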

[9] = Stability in human plasma incubated upto 150 mins; assay type: ADME, cell-free; conditions: 2.5 h
BT-474 = test: Cytotoxicity against human BT-474 cells assessed as inhibition of cell growth incubated for 72 hrs by MTT assay; assay type: functional, cell-based; conditions: BT-474, 72 h
How it was run: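 Cells seeded and grown to 70–80% confluence, then exposed for 72 h to a titration series (0.2–1000 nM). Viability read by MTT relative to untreated cells, with 6 replicates per concentration. IC50 fitted with a Hill-slope model.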

Prostate cancer organoid [10] = test: Antitumor activity against patient derived Prostate cancer PDX organoid assessed as reduction in organoid growth measured after 2 weeks; assay type: functional, tissue-based; conditions: Homo sapiens; how it was run: as §3
MDA-MB-468 [11] = test: Cytotoxicity against human MDA-MB-468 cells assessed as change in gene expression observed after 12 hrs by RNA-seq assay
MDA-PCa-118b [12] = test: Antitumor activity against patient derived MDA-PCa-118b cells xenografted in SCID mouse assessed as reduction in bone damage at 10 mg/kg,ip administration measured after 4 weeks by X-ray imaging analysis; assay type: functional, organism-based; conditions: Homo sapiens; how it was run: as §2
[13] = Antitumor activity against patient derived MDA-PCa-118b cells xenografted in SCID mouse assessed as reduction in ratio of tumor area to femur area at 10 mg/kg,ip administration measured after 4 weeks by CT imaging analysis; assay type: functional, Homo sapiens; parameters: scale not given: the % may be the effect or the level left; how it was run: as §2
Mu-type opioid receptor = Mu-type opioid receptor (Homo sapiens, UniProt P35372); test: Antagonist activity at OPRM1 (unknown origin) by cAMP assay; assay type: toxicity; how it was run: as §1
[14] = AUC (0 to t) in CD-1 mouse at 1 mg/kg,iv administration measured upto 48 hrs by LC-MS/MS analysis; assay type: ADME, organism-based; conditions: in vivo
How it was run: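 Single intravenous bolus in ICR male mice (n = 3, 6 weeks); dosing solution 0.5 mg/mL in 20% DMSO, 16% PEG, 4% dextrose in PBS. Tail-vein blood (10 μL) taken at 2, 5, 15, 30 min and 1, 2, 4, 8, 24, 48 h. Plasma quantified by LC-MS/MS against a 0.5–1000 ng/mL calibration; parameters from non-compartmental analysis.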

[15] = Antitumor activity against patient derived MDA-PCa-118b cells xenografted in SCID mouse assessed as reduction in femur volume at 10 mg/kg,ip administration measured after 4 weeks by CT imaging analysis; assay type: functional, Homo sapiens; parameters: scale not given: the % may be the effect or the level left; how it was run: as §2

Mu-type opioid receptor, sequence (P35372 whole entry): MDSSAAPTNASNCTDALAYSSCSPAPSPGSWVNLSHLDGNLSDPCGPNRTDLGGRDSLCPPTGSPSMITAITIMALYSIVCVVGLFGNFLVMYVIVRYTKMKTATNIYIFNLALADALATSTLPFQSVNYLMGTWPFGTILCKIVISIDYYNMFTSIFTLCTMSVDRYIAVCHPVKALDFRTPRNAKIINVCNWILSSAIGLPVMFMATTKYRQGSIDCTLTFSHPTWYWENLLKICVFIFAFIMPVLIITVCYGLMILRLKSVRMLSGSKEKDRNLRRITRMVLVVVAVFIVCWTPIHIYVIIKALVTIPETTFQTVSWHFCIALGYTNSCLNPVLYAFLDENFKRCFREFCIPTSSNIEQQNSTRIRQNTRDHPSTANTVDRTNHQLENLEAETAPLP
Nuclear receptor coactivator 3 (Homo sapiens), sequence (Q9Y6Q9 2-1424 limits assumed): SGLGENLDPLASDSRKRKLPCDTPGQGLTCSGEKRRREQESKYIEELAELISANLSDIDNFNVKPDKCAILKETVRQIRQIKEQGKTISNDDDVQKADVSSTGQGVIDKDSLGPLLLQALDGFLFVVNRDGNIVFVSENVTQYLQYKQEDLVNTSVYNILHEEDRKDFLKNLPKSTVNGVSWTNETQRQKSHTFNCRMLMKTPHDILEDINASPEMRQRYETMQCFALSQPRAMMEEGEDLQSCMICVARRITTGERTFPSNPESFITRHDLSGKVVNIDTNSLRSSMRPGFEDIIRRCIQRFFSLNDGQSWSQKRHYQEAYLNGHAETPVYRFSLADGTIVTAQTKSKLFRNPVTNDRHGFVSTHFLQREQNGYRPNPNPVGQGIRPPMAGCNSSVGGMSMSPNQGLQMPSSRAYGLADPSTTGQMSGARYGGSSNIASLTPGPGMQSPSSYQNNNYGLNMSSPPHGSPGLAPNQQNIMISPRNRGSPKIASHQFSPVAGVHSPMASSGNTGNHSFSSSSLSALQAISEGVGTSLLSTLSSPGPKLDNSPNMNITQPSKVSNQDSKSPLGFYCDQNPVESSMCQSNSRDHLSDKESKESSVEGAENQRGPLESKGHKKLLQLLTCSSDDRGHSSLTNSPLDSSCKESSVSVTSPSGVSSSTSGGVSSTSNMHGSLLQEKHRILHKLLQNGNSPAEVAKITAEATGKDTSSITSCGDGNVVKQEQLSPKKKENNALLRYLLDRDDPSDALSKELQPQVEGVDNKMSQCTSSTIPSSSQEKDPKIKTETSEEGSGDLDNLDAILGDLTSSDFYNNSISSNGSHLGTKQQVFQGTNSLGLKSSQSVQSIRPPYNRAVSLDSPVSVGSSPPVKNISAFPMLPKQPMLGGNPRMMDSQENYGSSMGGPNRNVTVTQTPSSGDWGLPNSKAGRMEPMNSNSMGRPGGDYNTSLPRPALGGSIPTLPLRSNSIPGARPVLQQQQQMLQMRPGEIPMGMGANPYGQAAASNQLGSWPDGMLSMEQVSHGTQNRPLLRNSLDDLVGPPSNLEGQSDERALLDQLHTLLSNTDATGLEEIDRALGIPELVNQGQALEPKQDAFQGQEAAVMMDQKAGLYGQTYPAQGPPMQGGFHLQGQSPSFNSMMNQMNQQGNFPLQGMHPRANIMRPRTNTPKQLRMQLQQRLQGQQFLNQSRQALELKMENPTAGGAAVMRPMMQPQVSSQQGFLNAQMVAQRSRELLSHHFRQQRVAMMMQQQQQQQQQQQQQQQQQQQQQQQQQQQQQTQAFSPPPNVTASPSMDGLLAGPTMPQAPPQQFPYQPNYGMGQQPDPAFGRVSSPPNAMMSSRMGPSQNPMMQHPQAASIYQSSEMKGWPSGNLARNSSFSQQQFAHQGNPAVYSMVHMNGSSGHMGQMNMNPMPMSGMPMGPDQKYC

Compound: C/C(=N\N=c1/[nH]c2cc(F)c(F)cc2n1C)c1ccc(F)cn1
- Activity (MDA-MB-468 [1]): Active
- t1/2 [2]: 8.49 min
- Tmax [3]: 15 min
- inhibition [4]: Active
- Activity [5]: Non-Toxic
- IC50 [6]: 3 µM
- Activity (MDA-PCa-118b [7]): Active
- Activity (Prostate cancer organoid [8]): Active
- Stability [9]: Stable
- IC50 (BT-474): 0.0008 µM
- Activity (Prostate cancer organoid [10]): Active
- Activity (MDA-MB-468 [11]): Active
- Activity (MDA-PCa-118b [12]): Active
- Activity [13]: >50%
- IC50 (Mu-type opioid receptor): 3.1 µM
- AUCt [14]: 737 ng·h/mL
- Activity [15]: >55%
